The list is not random: actives were taken first. Their share in the collection is about 3%.
Ins promoter up: MIN6 insulin promoter up-regulation; MIN6 insulin promoter-GFP reporter, high-content imaging; hits give high values; z-score at 5 µM; 0.3% of 190,000 active; AID 1625;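 active = z-score above 3 at 5 µM with at least 500 cells counted in the well; inconclusive = wells under 500 cells, flagged as cytotoxic or low count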
BB579 growth dn: yeast BB579 growth reduction in restrictive medium. S. cerevisiae BB579 growth, OD615, 48 h. inhibition, % at 10 µM. 0.51% of 140,000 active. AID 804;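 active = inhibition above a set limit, 3 SD over the mean compound inhibition, cut at about 44% in these data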
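System: DeaD yeast strain BB579; buffer or medium: CSMM-D dextrose restrictive medium; technique: OD at 615 nm; schedule: 4 h cell preincubation, 48 h compound exposure, 30 °C humidified; doses: single 10 µM dose; controls: amphotericin B 10 µg/mL, positive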
RAM network inh: blocks the yeast RAM network | S. cerevisiae dse1pr::URA3 reporter, 5-FOA growth OD615, 2 d; analog-sensitive cbk1-as2 kinase mutant strain | inhibition, % at 50 µM | 1.8% of 190,000 active | AID 868;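 active = inhibition above a set limit, 3 SD over mean compound inhibition, cut at about 8.4% in these data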;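 note: 0% = DMSO-only wells with no growth and 100% = 10 µM 1-NA-PP1 full growth; inhibition rescues growth on 5-FOA so higher OD means more RAM inhibition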
Yeast life ext: yeast lifespan extension; S. cerevisiae growth with nicotinamide, OD615; deaD strain in restrictive glucose medium; inhibition of the nicotinamide effect, % at 10 µM; 0.68% of 130,000 active;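 active = inhibition above a set limit, placed 3 SD over the median of all compounds, cut at about 26% in these data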;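 note: 0% = nicotinamide-treated wells and 100% = cells grown without nicotinamide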
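System: Modified budding yeast, DeaD strain | Buffer or medium: Restrictive glucose medium | Also added: 1.5 mM nicotinamide | Doses: 10 µM single point, 0.25% DMSO | Schedule: 48 h compound exposure at 30 °C, humidified | Detection: Absorbance at 615 nm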
INS promoter inh: TRM-6 insulin promoter activity inhibition | inhibition, % at 2 µM | 0.9% of 130,000 active | AID 1273 | TRM-6 cells (human fetal islet line), insulin promoter-eGFP reporter, imaging; reporter expression induced with tamoxifen;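 active = inhibition above the mean plus 3 SD, with well images judged a real hit on visual review, cut at about 60% in these data, passing the limit was not always enough; inconclusive = inhibition over the cutoff but images rejected on review; inactive = inhibition not above the cutoff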
The depositor's hits bear a star; ? = inconclusive; nt = no result shown.

SMILES	Ins promoter up	BB579 growth dn	RAM network inh	Yeast life ext	INS promoter inh
CCOC(=O)c1c(Nc2ccc(Cl)cc2)sc(/C=C2\C=Nc3ccccc32)c1O	nt	-54.2	9.3*	1.2	-50.0
COc1ccc(NCc2ccc([N+](=O)[O-])s2)c(OC)c1	0.53	99.7*	-0.5	-7.7	-26.7
CCOC(=O)c1cc2ccc3ccccc3c2s1	-0.26	-38.2	1.1	nt	-7.7
O=C(/C(=C/c1ccc(Cl)cc1)c1nc2ccccc2[nH]1)c1cccs1	?	-25.4	0.1	31.3*	48.6
Cc1cc(NC(=O)c2ccc3c(c2)OCO3)no1	-1.13	-20.7	1.3	-21.4	84.8*
CC(C)(C)c1ccc(C(=O)NNC(=O)c2ccc(Cl)cc2)cc1	0.01	-46.1	3.5	6.6	-25.0
Cn1c(C(O)c2ccc3c(c2)OCO3)nc2ccccc21 (stereo not given)	-0.08	-39.8	2.9	1.5	77.4*
CCC(=O)NC(=S)Nc1cccc(Cl)c1N1CCCCC1	0.89	-50.3	2.6	-13.6	3.3
COc1ccc(NC(C)=O)cc1S(=O)(=O)Nc1ccc(C(=O)N2CCCC2)cc1	1.94	nt	nt	nt	nt
Cn1c2ccccc2c(=O)n2c(=O)c3ccccc3cc12	0.36	47.1*	0.6	-7.4	14.3
O=C(Nc1ccc(C(=O)O)cc1)/C(=C\c1ccc2c(c1)OCO2)NC(=O)c1ccccc1	0.08	nt	9.2*	nt	80.0*
CCOc1ccc2nc(SCC(=O)c3cccs3)sc2c1	0.02	-1.1	1.0	-12.1	-151.7
CC12CN3CC(C)(CN(C1)C3c1ccc(Br)cc1O)C2 (stereo not given)	0.15	-43.8	0.5	32.6*	21.2
COC(=O)c1c(NC(=O)CN2CCC3(O)CCCCC3C2c2cc(OC)ccc2OC)sc(C)c1C (stereo not given)	-0.23	-44.1	0.7	9.3	64.3*
C=CCn1c(-c2cccc(Cl)c2)n[nH]c1=S	0.52	-25.3	0.3	-11.3	nt
O=C(Nc1ccccc1)NC1CCCCC1	-0.5	-5.5	-0.1	42.0*	27.8
CCc1ccc(OCCNC(=O)c2ccccc2SCc2ccc(F)cc2)cc1	-0.47	-17.4	7.4	-10.2	-50.0
COc1ccc(NC(=S)Nc2ccccc2SC)c(OC)c1	-0.02	nt	2.7	nt	nt
COc1ccccc1NC(=O)c1ccc(COc2ccc3c(c2)CCC3)cc1	0.36	-42.1	7.6	8.7	nt
CCOc1cc(OCC)cc(C(=O)NCCCN2CCOCC2)c1	0.04	nt	0.5	nt	22.2
CCOC(=O)c1cc(CC)sc1NC(=O)c1ccc2c(c1)OCCO2	-0.48	-9.3	6.3	-12.3	nt
O=S(=O)(Nc1cccc(-c2nc3cccnc3s2)c1)c1ccc2c(c1)OCCO2	-0.25	-38.1	5.9	-5.1	nt
COc1ccc(/C=N/NC(=O)c2csc(-n3nc(C)cc3C(F)(F)F)n2)cc1	-0.48	-45.2	-1.0	141.6*	-20.4
O=C(CSc1nccn1-c1ccccc1)c1ccc(Br)cc1	nt	-17.0	10.7*	-8.0	-12.2
Cc1ccc(-c2cc(C(=O)N3N=C(C(F)F)CC3(O)C(F)F)c3ccccc3n2)cc1C (stereo not given)	0.12	67.5*	-0.7	-8.3	6.7
SMILES	Ins promoter up	BB579 growth dn	RAM network inh	Yeast life ext	INS promoter inh
Cn1c(=O)c(Oc2ccc(F)cc2)c(O)c2ccccc21	-0.05	4.6	-0.6	10.5	64.3*
CNC(=O)NC(=O)CSc1nnc(C(F)(F)F)n1C	-0.53	-24.1	0.5	-6.5	13.8
CCOC(=O)c1cc(CC)sc1NC(=O)C1CC1	-0.48	26.7	-1.9	-15.4	63.6
O=C(Cn1nc(-c2ccc(Cl)cc2)c2ccccc2c1=O)Nc1cccnc1	1.12	-28.4	1.1	-3.7	13.3
O=C1NC(=O)/C(=C/c2ccccn2)S1	-0.03	nt	nt	nt	nt
CCOC(=O)NNC(=O)C1CCC(C)CC1 (stereo not given)	-0.31	nt	2.5	nt	64.3
O=C1COc2ccc(C(=O)CSc3nnc(-c4cccs4)n3Cc3ccccc3)cc2N1	0.42	-15.7	1.8	-6.2	nt
CCCCOc1cccc(C2(C(=O)O)CCCC2)c1	0.24	-6.9	-1.3	28.1*	-28.6
O=C(CC(=O)c1ccccc1O)c1ccc(F)cc1	-0.42	53.3*	3.2	-18.4	30.9
COCCNC(=O)c1ccc(Cn2c(=S)[nH]c3cc4c(cc3c2=O)OCO4)cc1	-0.33	-7.2	3.0	-10.0	36.4
CC(Nc1n[nH]c(=O)[nH]c1=O)C(=O)N/N=C/c1cccs1 (stereo not given)	0.14	nt	-0.9	nt	nt
Cc1cc(C(=O)COC(=O)c2ccc[nH]c2=O)c(C)n1C1CC1	-0.62	-6.0	5.1	28.8*	-7.7
O=C(C1=C[C@@H](c2ccc3c(c2)OCO3)C[C@@H](OCc2ccc(CO)cc2)O1)N1CCOCC1	-0.41	nt	10.7*	nt	nt
COc1ccc(CC(=O)Oc2cc(C)[nH]c(=O)c2[N+](=O)[O-])cc1	0.13	-28.7	0.9	1.9	-46.7
COc1cc(OC)cc(C(=O)NCc2ccc(-n3cccc3)cc2)c1	0.32	nt	11.3*	nt	6.7
Cc1ccc(C(=O)CC(=O)c2cc(Cl)ccc2O)cc1	nt	-66.5	10.1*	-12.1	-53.1
CCCCCCCCCCn1c2c(c(=N)c3c1CCC3)CCC2	?	98.5*	-1.8	-28.6	-86.0
Cc1nc(-c2nc(-c3c(C(=O)NNC(=O)Nc4ccccc4)noc3C)cs2)cs1	-0.53	nt	nt	nt	nt
Cc1cc(=O)oc2cc(OCC(=O)Nc3ccc(S(=O)(=O)N(C)C)cc3)ccc12	-0.27	nt	nt	nt	nt
COc1ccc(CN2C(=O)CCC2(C)C(=O)NC2CCCCCC2)cc1 (stereo not given)	-0.58	-6.7	2.5	-2.4	nt
CC(C)C[C@H](NC(=O)c1nc[nH]c1C(=O)NCCCCCNC(=O)OC(C)(C)C)C(=O)OCc1ccccc1	0.16	nt	10.2*	nt	nt
O=c1c2ccccc2oc2nc(-c3cccs3)n(CCc3ccccc3)c(=O)c12	-0.26	-18.0	4.3	4.7	-23.1
COc1ccc(C2C=C(c3ccc(C)cc3)Nc3ncnn32)cc1 (stereo not given)	-0.16	22.9	-1.7	13.6	42.9
CCNC(=O)COC(=O)c1cc(C)n(-c2ccccc2)c1C	-0.72	nt	0.0	nt	-33.3
CC(C)(C)NC(=O)COC(=O)c1ccccc1C(=O)c1ccccc1	-0.22	nt	0.9	nt	nt
SMILES	Ins promoter up	BB579 growth dn	RAM network inh	Yeast life ext	INS promoter inh
CN(c1ccc(C(=O)NCCSCc2ccccc2)cc1)S(=O)(=O)c1ccccc1	0.47	-16.3	6.5	-0.5	-17.1
[O-][N+]1=c2ccc(Nc3ccccc3)cc2=NC12CCCCC2	-0.35	-23.8	4.9	-20.5	nt
O=c1c(Cc2ccccc2)c(O)ccn1Cc1ccco1	-0.01	nt	0.8	nt	5.0
Cn1c(=O)c2c(=O)cc(NNC(=O)C(C)(C)C)[nH]c2n(C)c1=O	-0.76	-1.5	-0.1	27.9*	-8.1
CC(=O)Cn1ncc(Br)c(Br)c1=O	nt	nt	9.9*	nt	nt
NS(=O)(=O)c1ccc(NC=C2C(=O)OC3(CCCCC3)OC2=O)cc1	3.78*	-33.6	1.3	-4.7	-33.3
Cc1cccc(Cl)c1NC(=O)N1CCCN(c2ncccc2[N+](=O)[O-])CC1	0.11	nt	nt	nt	nt
